Results: ChEMBL document CHEMBL5303300, “EUbOPEN Chemogenomics Library - Multiplex” (2023)
Several values for one entry are separate records, joined by “and”; a condition that tells them apart may be missing. Equal values may be shown once.

Tested on: U2OS
Assay: Multiplex assay against U2OS
Format: toxicity, cell-based
Conditions: human, number of replicates 2
In short: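 Live cells carried four stains from seeding: Hoechst33342, BioTracker Green Microtubule Cytoskeleton Dye, MitoTracker Red and Annexin V Alexa Fluor 680. They were imaged on a CQ1 microscope at 37°C and 5% CO2 after compound addition. Using CellPathfinder machine-learning gating, cells were split into Hoechst high-intensity objects or normal cells, normal cells into healthy, pyknosed or fragmented nuclei, and pyknosed cells into mitotic or apoptotic; tubulin, mitochondrial-mass and membrane-permeability phenotypes are per cents of healthy-nucleus cells.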

[1] = 12 h, 1 µM, compound concentration 1 uM
[2] = 12 h, 10 µM, compound concentration 10 uM
[3] = 24 h, 1 µM, compound concentration 1 uM
[4] = 24 h, 10 µM, compound concentration 10 uM
[5] = 48 h, 1 µM, compound concentration 1 uM
[6] = 48 h, 10 µM, compound concentration 10 uM

`Cn1cc(-c2ccc(-c3cncc(Cl)c3N3CCC4(CCNC4=O)CC3)cc2)cn1` was tested, and the “Population Apoptotic (%)” value [1] was 56% and 66%, the “Population Healthy Nuclei (%)” value [1] was 86% and 64% and the “Population Hoechst High Intensity Objects (%)” value [1] was 0%. The “Population Membrane Permeable-Phenotype (%)” value [1] was 3% and 7%, the “Population Mitochondria Different-Phenotype (%)” value [1] was 1% and 0% and the “Population Mitotic Cells (%)” value [1] was 43% and 33%. For the same compound, the “Population Normal (%)” value [1] was 99% and 100%, the “Population Pyknosed Nuclei (%)” value [1] was 8% and 7% and the “Population Tubulin-Different-Phenotype (%)” value [1] was 64% and 40%. The “Population Apoptotic (%)” value [2] was 100% and 50%, the “Population Healthy Nuclei (%)” value [2] was 61% and 79% and the “Population Hoechst High Intensity Objects (%)” value [2] was 0%. For the same compound, the “Population Membrane Permeable-Phenotype (%)” value [2] was 19% and 10%, the “Population Mitochondria Different-Phenotype (%)” value [2] was 0% and 6% and the “Population Normal (%)” value [2] was 100%. The “Population Pyknosed Nuclei (%)” value [2] was 9% and 14%, the “Population Tubulin-Different-Phenotype (%)” value [2] was 23% and 36% and the “Population Apoptotic (%)” value [3] was 72% and 66%. For the same compound, the “Population Healthy Nuclei (%)” value [3] was 88% and 65%, the “Population Hoechst High Intensity Objects (%)” value [3] was 0% and the “Population Membrane Permeable-Phenotype (%)” value [3] was 2% and 7%. For the same compound, the “Population Mitochondria Different-Phenotype (%)” value [3] was 2% and 0%, the “Population Mitotic Cells (%)” value [3] was 27% and 33% and the “Population Normal (%)” value [3] was 100%. For the same compound, the “Population Pyknosed Nuclei (%)” value [3] was 8% and 6%, the “Population Tubulin-Different-Phenotype (%)” value [3] was 65% and 39% and the “Population Apoptotic (%)” value [4] was 88% and 60%. The “Population Healthy Nuclei (%)” value [4] was 59% and 80%, the “Population Hoechst High Intensity Objects (%)” value [4] was 0% and the “Population Membrane Permeable-Phenotype (%)” value [4] was 20% and 14%. The “Population Mitochondria Different-Phenotype (%)” value [4] was 0% and 17%, the “Population Normal (%)” value [4] was 100% and 99% and the “Population Pyknosed Nuclei (%)” value [4] was 21% and 13%. The “Population Tubulin-Different-Phenotype (%)” value [4] was 32% and 46%, the “Population Apoptotic (%)” value [5] was 70% and 100% and the “Population Healthy Nuclei (%)” value [5] was 88% and 65%. For the same compound, the “Population Hoechst High Intensity Objects (%)” value [5] was 0%, the “Population Membrane Permeable-Phenotype (%)” value [5] was 2% and 5% and the “Population Mitochondria Different-Phenotype (%)” value [5] was 3% and 0%. The “Population Normal (%)” value [5] was 99% and 100%, the “Population Pyknosed Nuclei (%)” value [5] was 7% and 6% and the “Population Tubulin-Different-Phenotype (%)” value [5] was 65% and 47%. The “Population Apoptotic (%)” value [6] was 78% and 92%, the “Population Fragmented Nuclei (%)” value [6] was 7% and 17% and the “Population Healthy Nuclei (%)” value [6] was 74% and 53%. For the same compound, the “Population Hoechst High Intensity Objects (%)” value [6] was 0%, the “Population Membrane Permeable-Phenotype (%)” value [6] was 25% and 33% and the “Population Mitotic Cells (%)” value [6] was 21% and 7%. For the same compound, the “Population Normal (%)” value [6] was 100%, the “Population Pyknosed Nuclei (%)” value [6] was 17% and 28% and the “Population Tubulin-Different-Phenotype (%)” value [6] was 50% and 45%.
For `CCOC(=O)Nc1cc(-c2ccc(C)c(NS(C)(=O)=O)c2)nn2c(C)nnc12`, the “Population Apoptotic (%)” value [2] was 54% and 50% and 20%, the “Population Healthy Nuclei (%)” value [2] was 66% and 75% and 76% and 53% and the “Population Hoechst High Intensity Objects (%)” value [2] was 0%. For the same compound, the “Population Membrane Permeable-Phenotype (%)” value [2] was 3% and 0% and 5%, the “Population Mitochondria Different-Phenotype (%)” value [2] was 3% [middle of 4 runs] and the “Population Mitotic Cells (%)” value [2] was 45% and 50% and 80%. The “Population Normal (%)” value [2] was 100%, the “Population Pyknosed Nuclei (%)” value [2] was 24% and 19% and 17% and 15% and the “Population Tubulin-Different-Phenotype (%)” value [2] was 59% [middle of 4 runs]. The “Population Apoptotic (%)” value [4] was 70% and 65% and 53% and 66%, the “Population Healthy Nuclei (%)” value [4] was 59% and 69% and 67% and 50% and the “Population Hoechst High Intensity Objects (%)” value [4] was 0%. For the same compound, the “Population Membrane Permeable-Phenotype (%)” value [4] was 6% [middle of 4 runs], the “Population Mitotic Cells (%)” value [4] was 29% and 35% and 46% and 33% and the “Population Normal (%)” value [4] was 100% and 99%. For the same compound, the “Population Pyknosed Nuclei (%)” value [4] was 20% [middle of 4 runs], the “Population Tubulin-Different-Phenotype (%)” value [4] was 71% [middle of 4 runs] and the “Population Apoptotic (%)” value [6] was 85% and 72% and 76%. The “Population Fragmented Nuclei (%)” value [6] was 30% and 20% and 18%, the “Population Healthy Nuclei (%)” value [6] was 30% and 33% and 51% and the “Population Hoechst High Intensity Objects (%)” value [6] was 0% and 3%. The “Population Mitochondria Different-Phenotype (%)” value [6] was 9% and 0% and 3%, the “Population Mitotic Cells (%)” value [6] was 14% and 27% and 23% and the “Population Normal (%)” value [6] was 100% and 96% and 99%. For the same compound, the “Population Pyknosed Nuclei (%)” value [6] was 38% and 45% and 27% and 29%.
With `O=C1NC(=NCc2cccs2)SC1=Cc1ccc2ncccc2c1` the “Population Apoptotic (%)” value [1] was 100% and 60%, the “Population Healthy Nuclei (%)” value [1] was 68% and 89% and the “Population Hoechst High Intensity Objects (%)” value [1] was 0%. The “Population Membrane Permeable-Phenotype (%)” value [1] was 0% and 1%, the “Population Mitochondria Different-Phenotype (%)” value [1] was 0% and 1% and the “Population Normal (%)” value [1] was 100%. The “Population Pyknosed Nuclei (%)” value [1] was 9% and 6%, the “Population Tubulin-Different-Phenotype (%)” value [1] was 59% and 88% and the “Population Apoptotic (%)” value [2] was 71% and 81%. For the same compound, the “Population Healthy Nuclei (%)” value [2] was 57% and 85%, the “Population Hoechst High Intensity Objects (%)” value [2] was 0% and the “Population Membrane Permeable-Phenotype (%)” value [2] was 5% and 7%. For the same compound, the “Population Mitochondria Different-Phenotype (%)” value [2] was 0% and 4%, the “Population Mitotic Cells (%)” value [2] was 28% and 18% and the “Population Normal (%)” value [2] was 100%. For the same compound, the “Population Pyknosed Nuclei (%)” value [2] was 21% and 8%, the “Population Tubulin-Different-Phenotype (%)” value [2] was 31% and 33% and the “Population Apoptotic (%)” value [3] was 63% and 61%. For the same compound, the “Population Fragmented Nuclei (%)” value [3] was 11% and 4%, the “Population Healthy Nuclei (%)” value [3] was 66% and 89% and the “Population Hoechst High Intensity Objects (%)” value [3] was 0%. For the same compound, the “Population Membrane Permeable-Phenotype (%)” value [3] was 5% and 0%, the “Population Mitochondria Different-Phenotype (%)” value [3] was 0% and the “Population Mitotic Cells (%)” value [3] was 36% and 38%. The “Population Normal (%)” value [3] was 100%, the “Population Tubulin-Different-Phenotype (%)” value [3] was 67% and 82% and the “Population Apoptotic (%)” value [4] was 100% and 75%. For the same compound, the “Population Healthy Nuclei (%)” value [4] was 56% and 79%, the “Population Hoechst High Intensity Objects (%)” value [4] was 0% and the “Population Membrane Permeable-Phenotype (%)” value [4] was 0% and 3%. The “Population Mitochondria Different-Phenotype (%)” value [4] was 0% and 4%, the “Population Mitotic Cells (%)” value [4] was 0% and 25% and the “Population Normal (%)” value [4] was 100%. For the same compound, the “Population Pyknosed Nuclei (%)” value [4] was 26% and 15%, the “Population Tubulin-Different-Phenotype (%)” value [4] was 26% and 41% and the “Population Apoptotic (%)” value [5] was 92% and 73%. For the same compound, the “Population Healthy Nuclei (%)” value [5] was 57% and 88%, the “Population Hoechst High Intensity Objects (%)” value [5] was 0% and the “Population Membrane Permeable-Phenotype (%)” value [5] was 4% and 2%. The “Population Mitochondria Different-Phenotype (%)” value [5] was 0%, the “Population Normal (%)” value [5] was 100% and the “Population Tubulin-Different-Phenotype (%)” value [5] was 70% and 90%. The “Population Apoptotic (%)” value [6] was 84%, the “Population Fragmented Nuclei (%)” value [6] was 17% and 12% and the “Population Healthy Nuclei (%)” value [6] was 36% and 60%. The “Population Hoechst High Intensity Objects (%)” value [6] was 2% and 0%, the “Population Membrane Permeable-Phenotype (%)” value [6] was 6% and 4% and the “Population Mitotic Cells (%)” value [6] was 15%. The “Population Normal (%)” value [6] was 97% and 100%, the “Population Pyknosed Nuclei (%)” value [6] was 46% and 26% and the “Population Tubulin-Different-Phenotype (%)” value [6] was 60% and 55%.
In the case of `CCN(CC)C/C=C/C(=O)Nc1cc2c(Nc3ccc(F)c(Cl)c3)ncnc2cc1OCC1CC1`, the “Population Apoptotic (%)” value [1] is reported as 100% and 80%, the “Population Healthy Nuclei (%)” value [1] is reported as 61% and 76% and the “Population Hoechst High Intensity Objects (%)” value [1] is reported as 0%. For the same compound, the “Population Membrane Permeable-Phenotype (%)” value [1] was 4% and 13%, the “Population Mitochondria Different-Phenotype (%)” value [1] was 29% and 21% and the “Population Mitotic Cells (%)” value [1] was 0% and 20%. The “Population Normal (%)” value [1] was 100%, the “Population Pyknosed Nuclei (%)” value [1] was 17% and 16% and the “Population Tubulin-Different-Phenotype (%)” value [1] was 58% and 49%. For the same compound, the “Population Apoptotic (%)” value [2] was 80% and 91%, the “Population Fragmented Nuclei (%)” value [2] was 27% and 10% and the “Population Healthy Nuclei (%)” value [2] was 25% and 48%. For the same compound, the “Population Hoechst High Intensity Objects (%)” value [2] was 0% and 1%, the “Population Membrane Permeable-Phenotype (%)” value [2] was 45% and 31% and the “Population Mitochondria Different-Phenotype (%)” value [2] was 45% and 57%. For the same compound, the “Population Mitotic Cells (%)” value [2] was 20% and 8%, the “Population Normal (%)” value [2] was 100% and 98% and the “Population Pyknosed Nuclei (%)” value [2] was 46% and 40%. For the same compound, the “Population Tubulin-Different-Phenotype (%)” value [2] was 90% and 95%, the “Population Apoptotic (%)” value [3] was 88% and 82% and the “Population Healthy Nuclei (%)” value [3] was 58% and 73%. The “Population Hoechst High Intensity Objects (%)” value [3] was 0%, the “Population Membrane Permeable-Phenotype (%)” value [3] was 10% and 15% and the “Population Mitochondria Different-Phenotype (%)” value [3] was 44% and 39%. The “Population Mitotic Cells (%)” value [3] was 11% and 17%, the “Population Normal (%)” value [3] was 100% and 99% and the “Population Pyknosed Nuclei (%)” value [3] was 18% and 23%. For the same compound, the “Population Tubulin-Different-Phenotype (%)” value [3] was 51% and 48%, the “Population Apoptotic (%)” value [4] was 93% and the “Population Healthy Nuclei (%)” value [4] was 11% and 1%. The “Population Hoechst High Intensity Objects (%)” value [4] was 1%, the “Population Mitotic Cells (%)” value [4] was 6% and the “Population Normal (%)” value [4] was 98%. For the same compound, the “Population Pyknosed Nuclei (%)” value [4] was 78% and 56%, the “Population Tubulin-Different-Phenotype (%)” value [4] was 93% and 100% and the “Total Cell Count” value [4] was 133 and 52. The “Population Apoptotic (%)” value [5] was 84% and 98%, the “Population Healthy Nuclei (%)” value [5] was 52% and 71% and the “Population Hoechst High Intensity Objects (%)” value [5] was 1% and 0%. For the same compound, the “Population Membrane Permeable-Phenotype (%)” value [5] was 10% and 12%, the “Population Mitochondria Different-Phenotype (%)” value [5] was 34% and 30% and the “Population Normal (%)” value [5] was 98% and 100%. For the same compound, the “Population Pyknosed Nuclei (%)” value [5] was 23% and 22%, the “Population Tubulin-Different-Phenotype (%)” value [5] was 37% and 42% and the “Population Apoptotic (%)” value [6] was 100% and 98%. For the same compound, the “Population Healthy Nuclei (%)” value [6] was 1% and 7%, the “Population Hoechst High Intensity Objects (%)” value [6] was 0% and the “Population Membrane Permeable-Phenotype (%)” value [6] was 100% and 88%. The “Population Mitochondria Different-Phenotype (%)” value [6] was 100% and 88%, the “Population Mitotic Cells (%)” value [6] was 0% and 1% and the “Population Normal (%)” value [6] was 100% and 99%. For the same compound, the “Population Pyknosed Nuclei (%)” value [6] was 46% and 87%, the “Population Tubulin-Different-Phenotype (%)” value [6] was 100% and the “Total Cell Count” value [6] was 56 and 120.
